The results in this text go back to ChEMBL document CHEMBL5104222 (RSC Med Chem, 2022).

Activity calls are given as the source filed them. No cut-off for these calls is given here.

The target of assay [1] is T1, von Hippel-Lindau disease tumor suppressor/Histone deacetylase 2 (Homo sapiens) (UniProt Q92769+P40337). As to the kind of experiment: PROTAC activity at VHL/HDAC2 in human HCT-116 cells assessed as induction of HDAC2 degradation at 10 uM incubated for 24 hrs by Western blot analysis relative to control. The assay is classed as cell-based. The procedure, abridged: (§1)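 HCT116 cells were treated 24 h post-seeding, with doses of 0.01-10 μM, and harvested after 24 h. Lysis used 50 mM Tris-HCl, 150 mM NaCl, 0.5% NP-40 and 0.5% Triton X-100 with protease inhibitor, 30 min on ice. Protein was measured by Bradford and 20-30 μg loaded per lane. Blots were probed for HDAC1, HDAC2 and HDAC3 with α-tubulin and read by infrared densitometry. Levels are given as % of DMSO. DC50 was fitted from Dmax values with a variable-slope dose-response model.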
T1 sequence (P40337 whole entry, looked up): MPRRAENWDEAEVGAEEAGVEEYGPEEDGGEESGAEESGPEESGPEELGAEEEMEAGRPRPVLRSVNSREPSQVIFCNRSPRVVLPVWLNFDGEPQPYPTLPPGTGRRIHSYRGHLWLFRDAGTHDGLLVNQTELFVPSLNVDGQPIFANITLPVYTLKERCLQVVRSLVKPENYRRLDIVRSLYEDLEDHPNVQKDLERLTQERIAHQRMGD
T1 sequence (Q92769 whole entry, looked up): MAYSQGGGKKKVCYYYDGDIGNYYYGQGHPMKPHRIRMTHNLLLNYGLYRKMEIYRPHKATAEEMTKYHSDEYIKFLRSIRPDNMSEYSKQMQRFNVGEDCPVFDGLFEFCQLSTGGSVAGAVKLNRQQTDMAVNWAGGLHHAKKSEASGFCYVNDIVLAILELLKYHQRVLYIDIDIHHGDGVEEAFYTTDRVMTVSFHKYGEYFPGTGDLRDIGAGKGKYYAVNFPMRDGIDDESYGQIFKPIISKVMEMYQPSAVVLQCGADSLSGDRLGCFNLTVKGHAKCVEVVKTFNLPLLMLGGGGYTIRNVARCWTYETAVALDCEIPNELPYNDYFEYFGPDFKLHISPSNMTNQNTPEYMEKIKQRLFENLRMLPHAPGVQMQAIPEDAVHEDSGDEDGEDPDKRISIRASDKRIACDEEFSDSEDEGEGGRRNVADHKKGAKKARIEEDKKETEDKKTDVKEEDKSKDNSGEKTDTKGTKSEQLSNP
Background: Immunoblotting shows a protein as a band on a membrane.

In assay [2] the target is T2, von Hippel-Lindau disease tumor suppressor/Histone deacetylase 1 (Homo sapiens) (UniProt Q13547+P40337). As to the kind of experiment: PROTAC activity at VHL/HDAC1 in human HCT-116 cells assessed as induction of HDAC1 degradation by measuring maximum efficacy at 10 uM incubated for 24 hrs by Western blot analysis relative to control. Format: cell-based. The essentials: as §1
T2 sequence (P40337 whole entry, looked up): as the sequence (P40337 whole entry, looked up) above
T2 sequence (Q13547 whole entry, looked up): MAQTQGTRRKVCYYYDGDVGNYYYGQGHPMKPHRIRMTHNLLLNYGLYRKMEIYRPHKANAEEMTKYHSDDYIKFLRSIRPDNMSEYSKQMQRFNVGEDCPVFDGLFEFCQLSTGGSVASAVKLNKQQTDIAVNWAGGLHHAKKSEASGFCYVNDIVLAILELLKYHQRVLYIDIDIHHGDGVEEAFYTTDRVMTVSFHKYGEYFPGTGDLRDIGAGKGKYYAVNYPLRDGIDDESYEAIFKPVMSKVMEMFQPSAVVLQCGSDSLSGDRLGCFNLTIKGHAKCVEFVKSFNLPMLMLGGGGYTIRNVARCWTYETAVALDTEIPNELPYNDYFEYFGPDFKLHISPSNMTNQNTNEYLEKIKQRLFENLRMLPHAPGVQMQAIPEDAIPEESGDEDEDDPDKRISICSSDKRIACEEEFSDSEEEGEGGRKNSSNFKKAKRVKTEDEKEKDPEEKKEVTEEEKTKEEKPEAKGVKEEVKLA

For assay [3], the target named is T3, von Hippel-Lindau disease tumor suppressor/Histone deacetylase 3 (Homo sapiens) (UniProt O15379+P40337). As to the kind of experiment: PROTAC activity at VHL/HDAC3 in human HCT-116 cells assessed as HDAC3 level at 0.1 uM incubated for 24 hrs by Western blot analysis relative to control. The assay is classed as cell-based. The essentials: as §1
T3 sequence (O15379 whole entry, looked up): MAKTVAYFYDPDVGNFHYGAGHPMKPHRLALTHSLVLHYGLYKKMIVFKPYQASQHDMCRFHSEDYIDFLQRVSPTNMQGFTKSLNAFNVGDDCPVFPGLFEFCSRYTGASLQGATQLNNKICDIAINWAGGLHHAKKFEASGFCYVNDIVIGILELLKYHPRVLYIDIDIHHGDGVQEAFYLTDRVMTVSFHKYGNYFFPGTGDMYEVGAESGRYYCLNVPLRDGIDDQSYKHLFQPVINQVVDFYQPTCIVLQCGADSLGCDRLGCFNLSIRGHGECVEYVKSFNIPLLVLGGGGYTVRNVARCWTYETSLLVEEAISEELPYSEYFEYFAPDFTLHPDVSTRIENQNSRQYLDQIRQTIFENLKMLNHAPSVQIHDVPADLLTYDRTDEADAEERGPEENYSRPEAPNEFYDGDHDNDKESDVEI
T3 sequence (P40337 whole entry, looked up): as the sequence (P40337 whole entry, looked up) above
The target of assay [4] is T2, von Hippel-Lindau disease tumor suppressor/Histone deacetylase 1 (Homo sapiens). As to the kind of experiment: PROTAC activity at VHL/HDAC1 in human HCT-116 cells assessed as induction of HDAC1 degradation at 0.1 to 10 uM incubated for 24 hrs by Western blot analysis relative to control. The following applies: dose 0.1-10 µM. The assay is classed as cell-based. The procedure, abridged: as §1

The target is the same in assay [5]. As to the kind of experiment: PROTAC activity at VHL/HDAC1 in human HCT-116 cells assessed as HDAC1 level at 0.1 uM incubated for 24 hrs by Western blot analysis relative to control. Format: cell-based. The essentials:
as §1

Assay [6] concerns the target T3, von Hippel-Lindau disease tumor suppressor/Histone deacetylase 3 (Homo sapiens). As to the kind of experiment: PROTAC activity at VHL/HDAC3 in human HCT-116 cells assessed as HDAC3 level at 0.5 uM incubated for 24 hrs by Western blot analysis relative to control. Format: cell-based. The essentials: as §1
For assay [7] the target is unchanged. As to the kind of experiment: PROTAC activity at VHL/HDAC3 in human HCT-116 cells assessed as HDAC3 level at 0.05 uM incubated for 24 hrs by Western blot analysis relative to control. Format: cell-based. The procedure, abridged: as §1
Assay [8] concerns the target T1, von Hippel-Lindau disease tumor suppressor/Histone deacetylase 2 (Homo sapiens). As to the kind of experiment: PROTAC activity at VHL/HDAC2 in human HCT-116 cells assessed as induction of HDAC2 degradation by measuring maximum efficacy at 10 uM incubated for 24 hrs by Western blot analysis relative to control. The assay is classed as cell-based. The procedure, abridged: as §1

For assay [9], the system named is HCT-116. As to the kind of experiment: Inhibition of class I HDAC in human HCT-116 cells nucleus extract assessed as fold change in H3K56 acetylation level at 1 uM incubated for 24 hrs by Western blot analysis relative to control. Format: subcellular. The essentials: (§2)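 HCT116 cells were treated 24 h after seeding and exposed for 24 h. Histones were acid-extracted from the lysis pellet with 0.4 N H2SO4 overnight at 4 °C. Immunoblots were probed for H3K56Ac, with total H3 as control, and imaged by IRDye infrared detection. Fold change in H3K56Ac is relative to DMSO. Controls were CI-994 and JPS004 at 10 μM.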

Assay [10] has as its system HCT-116. As to the kind of experiment: Inhibition of class I HDAC in human HCT-116 cells nucleus extract assessed as fold change in H3K56 acetylation level at 10 uM incubated for 24 hrs by Western blot analysis relative to control. Format: subcellular. The procedure, abridged:
as §2

Assay [11] deals with T3, von Hippel-Lindau disease tumor suppressor/Histone deacetylase 3 (Homo sapiens). As to the kind of experiment: PROTAC activity at VHL/HDAC3 in human HCT-116 cells assessed as HDAC3 level at 0.01 uM incubated for 24 hrs by Western blot analysis relative to control. Format: cell-based. The procedure, abridged: as §1
Assay [12] deals with HCT-116. As to the kind of experiment: Inhibition of class I HDAC in human HCT-116 cells nucleus extract assessed as fold change in H3K56 acetylation level at 0.1 uM incubated for 24 hrs by Western blot analysis relative to control. The assay is classed as subcellular. The procedure, abridged:
as §2

The target in assay [13] is T1, von Hippel-Lindau disease tumor suppressor/Histone deacetylase 2 (Homo sapiens). As to the kind of experiment: PROTAC activity at VHL/HDAC2 in human HCT-116 cells assessed as HDAC2 level at 0.25 uM incubated for 24 hrs by Western blot analysis relative to control. Format: cell-based. The procedure, abridged:
as §1

In assay [14] the target is T2, von Hippel-Lindau disease tumor suppressor/Histone deacetylase 1 (Homo sapiens). As to the kind of experiment: PROTAC activity at VHL/HDAC1 in human HCT-116 cells assessed as HDAC1 level at 0.25 uM incubated for 24 hrs by Western blot analysis relative to control. The assay is classed as cell-based. The essentials: as §1
Assay [15] concerns the target T3, von Hippel-Lindau disease tumor suppressor/Histone deacetylase 3 (Homo sapiens). As to the kind of experiment: PROTAC activity at VHL/HDAC3 in human HCT-116 cells assessed as HDAC3 level at 0.025 uM incubated for 24 hrs by Western blot analysis relative to control. The assay is classed as cell-based. The essentials:
as §1

The target in assay [16] is T2, von Hippel-Lindau disease tumor suppressor/Histone deacetylase 1 (Homo sapiens). As to the kind of experiment: PROTAC activity at VHL/HDAC1 in human HCT-116 cells assessed as HDAC1 level at 1 uM incubated for 24 hrs by Western blot analysis relative to control. The assay is classed as cell-based. The procedure, abridged:
as §1

In general, Emax refers to the size of the effect at its maximum, as opposed to the concentration needed. For the compound `Cc1ncsc1-c1ccc(CNC(=O)[C@@H]2C[C@@H](O)CN2C(=O)[C@@H](NC(=O)CCCCCCCCCn2cc(CCCOC(=O)NCc3ccc(C(=O)Nc4ccccc4N)cc3)nn2)C(C)(C)C)cc1`, the Activity in [1] was less than 50%; in [3], 107%; in assay [5], 118%; in assay [6] it was 110%; in [7], 97%; in [11], 100%. Moreover, the Activity worked out at 95% in assay [13], 92% in [14], 93% in [15] and 73% in assay [16]. Also, the Emax came out at 62% in [2] and 37% in [8]. In addition, in assay [4], the outcome was Active. The fold change (FC) was determined as 1.2 with HCT-116 [9], 3 with HCT-116 [10] and 1.2 in the assay with HCT-116 [12].
